Assay outcomes (PubChem BioAssay)
APP 5'UTR act: APP 5'UTR luciferase reporter activation. SH-SY5Y APP 5'UTR luciferase reporter, luminescence; zero percent = DMSO vehicle wells. activation, % at 2 µM. 190,000 compounds, 1% hits. AID 1276;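 active = activation above a set limit, based on mean plus 3 SD of controls, cut at about 140% in these data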
FLuc act counter: firefly luciferase counter-screen for stimulation assays | AID 1027 | 200,000 tested, under 10 active | ATPlite luciferase biochemical, luminescence, 10 min; 0 = ATP-free wells, 1 = DMSO control | activation factor at 10 µM;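 active = luciferase activation factor, scaled between plate controls, of at least 2 with compound at 10 µM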
Target sequence (P08659 whole entry, looked up): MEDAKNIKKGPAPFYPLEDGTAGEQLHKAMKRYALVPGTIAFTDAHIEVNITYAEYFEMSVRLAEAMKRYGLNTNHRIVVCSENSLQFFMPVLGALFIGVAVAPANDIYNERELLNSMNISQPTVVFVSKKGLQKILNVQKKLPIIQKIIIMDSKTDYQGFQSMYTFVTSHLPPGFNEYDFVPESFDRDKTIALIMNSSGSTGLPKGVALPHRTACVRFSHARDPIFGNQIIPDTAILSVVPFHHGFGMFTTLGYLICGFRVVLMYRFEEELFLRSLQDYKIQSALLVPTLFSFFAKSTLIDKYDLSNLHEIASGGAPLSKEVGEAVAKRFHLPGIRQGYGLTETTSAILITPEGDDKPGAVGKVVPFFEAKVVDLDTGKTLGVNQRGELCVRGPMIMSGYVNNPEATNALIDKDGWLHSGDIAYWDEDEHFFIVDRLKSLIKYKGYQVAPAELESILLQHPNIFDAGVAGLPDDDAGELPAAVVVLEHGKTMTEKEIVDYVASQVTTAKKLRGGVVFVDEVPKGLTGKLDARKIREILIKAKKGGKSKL
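Assay system – cell-free luciferase reagent · Medium – PBS-based ATP solution · Dosing – test compounds dosed from 2 mM stocks in 100% DMSO · Timing – 10 min, room temperature · Technique – light output (luminescence) · Measure – luminescence gain marking luciferase activators · Controls – No-ATP low control, compound-free enzyme-plus-ATP high control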
STAT1 activator: STAT1 signaling activation. 200,000 compounds, 2.6% hits. activation (% of control), % at 5.5 µM. NIH 3T3 STAT1-luciferase reporter, IFN-gamma, luminescence; 100% = IFN-gamma alone, no compound;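 active = activation above the screen-wide mean activation plus 3 SD, cut at about 130% in these data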;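 also: raw ratio to IFN-gamma control signal so 100% means no change and 0% no light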
NF-kB expr up: compounds increasing NF-kB expression in human neuronal cells; NF-kB reporter expression; active compounds read high; fold change at 12.5 µM; 190,000 compounds, 1.6% hits; AID 1239; in the data active = fold change above about 3.3
FLuc inhib CS: Photinus pyralis luciferase inhibition counter-screen | P08659 | ATPLite firefly luciferase biochemical luminescence, 10 min | inhibition, % at 10 µM | 200,000 compounds, 1.5% hits;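 active = inhibition above about 50% when tested at 10 µM, limit read from the data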
STAT1 act conf: confirmation of STAT1 signaling activators; activation (% of control), % at 5.7 µM; AID 1262; NIH 3T3 STAT1-luciferase reporter, IFN-gamma potentiation, luminescence; 100% = IFN-gamma EC80 alone, no compound; 1,200 compounds, 97% hits; shares compounds with STAT1 activator;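 active = activation above a set limit carried over from the earlier primary STAT1 screen, cut at about 140% in these data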;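 also: simple ratio to median IFN-gamma plus DMSO wells so 0% means no light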
NFkB act: counter-screen for STAT1 activators: NF-kappaB activation. AID 1306. activation (% of control), % at 5.7 µM. 1,200 compounds, 43% hits. shares compounds with STAT1 activator. HEK293T NF-kB luciferase reporter, TNF-alpha stimulated, luminescence; 100% = TNF-alpha with vehicle only;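 active = activation above the mean of solvent-only control wells plus 3 SD, set per campaign, cut at about 130% in these data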;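 also: TNF-alpha given at a submaximal dose yielding about 80% of full reporter signal; values are well signal over median control so 100% means no change and 0% no light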
STAT3 act 2: activates human STAT3, counter-screen to STAT1 activators; 1,200 compounds, 46% hits; activation (% of control), % at 5.7 µM; AID 1316; shares compounds with STAT1 activator; U3A cells STAT3-luciferase reporter, IL-6, luminescence; cells lack STAT1; 100 = IL-6 alone, no compound effect;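 active = activation above the solvent-only control well mean plus 3 SD, set per plate batch, cut at about 110% in these data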;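 also: 0% = no luminescence and 100% = median IL-6 plus DMSO wells; higher means more STAT3 reporter activation so hits are non-selective activators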
The depositor's hits bear a star; / = no result shown. Hits are enriched below; roughly 4.1% of the tested compounds scored in any of these assays.

SMILES	APP 5'UTR act	FLuc act counter	STAT1 activator	NF-kB expr up	FLuc inhib CS	STAT1 act conf	NFkB act	STAT3 act 2
COc1cc(/C=N/OCC(=O)NC2CCCCC2C)ccc1OCc1ccc(Cl)cc1 (stereo unspecified)	141*	0.9	158*	5*	10	182*	134*	107
Cc1ncsc1C(=O)Nc1nc2c(s1)CC(C)CC2 (stereo unspecified)	121	0.4	152*	4.6*	58*	179*	123	100
Cc1cc(C)cc(N(CC(=O)N/N=C/c2ccncc2)S(=O)(=O)c2ccccc2)c1	5	1	93	0.74	-4	/	/	/
Cc1ccc(C(=O)N2CCc3ccccc32)o1	159*	1	165*	1.2	4	183*	127	107
CCOC(=O)c1c(C)[nH]c(N=Nc2ccc(C)cc2)c1C	141*	1	154*	4.1*	2	230*	146*	102
O=C(N/N=C/c1ccc(N2CCOCC2)o1)c1cccc([N+](=O)[O-])c1	7	1.1	106	1.2	-6	/	/	/
Cc1cc(C(=O)NCC(=O)OCC(=O)NCCc2ccccc2)ccc1[N+](=O)[O-]	13	1	110	1.1	-1	/	/	/
O=C(NCCC1=CCCCC1)c1ccc(F)cc1	210*	0.6	166*	1.1	40	200*	107	102
CCOC(=O)c1ccc(OS(=O)(=O)c2ccccc2)c(OC)c1	114	1	174*	3.8*	3	185*	141*	123*
CC(C)NC(=O)COc1ccc(/C=N/NS(=O)(=O)c2ccccc2)cc1	16	1	96	1	-3	/	/	/
CN1CCN(C(=O)c2ccccc2-c2nc(-c3ccccc3)no2)CC1	19	1	105	1.5	1	/	/	/
Cc1ccnc2ccc(P(=O)(c3ccccc3)c3ccccc3)cc12	4	1	110	1	-4	/	/	/
O=C(Nc1nc2ccccc2s1)NC1CCCCC1	144*	0.5	161*	9.2*	46	226*	132	117*
Brc1ccc(-c2nnc(-c3ccco3)o2)cc1	70	0.8	155*	3	19	181*	130	100
O=C(/C=C/Nc1ccccc1Oc1ccccc1)c1ccco1	1	1	112	1	-2	/	/	/
O=C(Nc1nnc(COc2ccc(Cl)cc2)s1)c1cccs1	6	1	96	1.2	-3	/	/	/
COc1ccc(-c2noc(CN3CCCCC3)n2)cc1OC	2	1	103	1.2	1	/	/	/
Cc1ccc(NC(=O)/C(C#N)=C/c2cccs2)c(C)c1	90	0.9	160*	3.9*	10	171*	144*	107
O=C(/C=C/c1cccs1)c1ccc(NC(=O)c2cccc(Br)c2)cc1	18	1	100	1.2	-2	/	/	/
C/C(=N\NC(=O)c1ccccc1)c1ccccc1Br	27	1	116	1.9	3	/	/	/
COc1cc(/C=N/OCC(=O)Nc2cc(C)cc(C)c2)ccc1OCc1ccc(Cl)cc1	102	0.9	152*	4.1*	14	183*	132	113*
COc1ccc(C(=O)Nc2nc3ccccc3s2)cc1OC	139*	0.8	174*	3.6*	21	227*	155*	114*
N/C(=N\OC(=O)COc1ccc(Br)cc1)c1ccncc1	41	1	102	1.4	-1	/	/	/
CCOc1ccc(/C=N/n2cc(-c3ccccc3)[nH]c2=S)cc1	22	1	113	1	0	/	/	/
Cc1nc(N)sc1-c1csc(Nc2ccccn2)n1	72	1	169*	1	4	183*	131	129*
Cc1ccc(Nc2c(-c3ccc(N4CCOCC4)cc3)nc3ncccn23)cc1C	-1	0.9	98	1.2	7	/	/	/
CC1CCN(S(=O)(=O)c2ccc(Br)s2)CC1	2	1.1	102	0.97	-7	/	/	/
